Assay results reported in the EternaBench riboswitch data.

Test system: MS2 coat protein
Assay: apparent Kd, MS2 coat protein; higher = weaker binding; RNA-MaP array; theophylline 2 mM where present
In short: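 Green signal was scaled to red-channel RNA signal and control-cluster median Fmax, and the apparent Kd was taken as the median of filtered per-cluster binding-curve fits. The binding series used SNAP-549-labelled MS2 coat protein from 0.7 or 1.5 nM, doubling to 3 µM, on designs transcribed by stalled E. coli RNA polymerase on Illumina sequencing-chip clusters. Each series ran without and then with constant ligand in 100 mM Tris-HCl pH 7.5, 80 mM KCl, 4 mM MgCl2, BSA, DTT, yeast tRNA and Tween-20.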

[1] = designed as: ON switch for theophylline, no ligand
[2] = ligand present: theophylline, designed as: ON switch for theophylline
[3] = designed as: OFF switch for theophylline, no ligand
[4] = ligand present: theophylline, designed as: OFF switch for theophylline

| Sequence | apparent Kd [1] | apparent Kd [2] | apparent Kd [3] | apparent Kd [4] |
| --- | --- | --- | --- | --- |
| AGAUUACAUGUUUUAAUACGGAAAACUGAUACCAGUGUAUCUAUUCACCCUUGGCAGCAGCAACAUGAGGAUCACCCAUGUAUUA | 19.2 nM | 19.2 nM | – | – |
| ACAUGAGGAUGGGAUACCAGAUACAUGAGGAUCACCCAUACAUGAGGAUCACCCAUGUCCGUCCCUUGGCAGCCCAACAUGAGGA | – | – | 169 nM | 506 nM |
| GUAUGGAAACAUACUAGGGUAUCAUGAGAUACCAGUACAGAAAUGUACCCUUGGCAGCUCAAGCAUACAUGAGGAUCACCCAUGU | – | – | 16.4 nM | 27.1 nM |
| AAAUAAAUAACUGAUACCAGUGUACUGACAUGAGGAUCACCCAUGUUGGGUUUUGUUGUACACCCUUGGCAGCAGAAAUAUAAAA | – | – | 35.3 nM | 73 nM |
| AGUACUCGAACGGAUACCAGCCGGACAUGAGGAUCACCCAUGUCCUACCAUGUCUCGGUUGGCCCUUGGCAGCCGUUCGUGUACA | 83.4 nM | 234 nM | – | – |
| UAUAUAUAUAGGGAUACCAGCAGAGAAAACGUUUAUCCUAACAUGAGGAUCACCCAUGUAUGCCCUUGGCAGCUUUAUAUAUAUA | – | – | 22.9 nM | 31.2 nM |
| ACUCUGUCGGGUGAUACCAGCCUCGGCACAUCUCGCGCCGAACAUGAGGAUCACCCAUGUGGCCCUUGGCAGCACAUGACAAAUC | 328 nM | 83.1 nM | – | – |
| ACAUGAGGAUCACCCAUGUUCCUCGCCGAUACCAGUGAAGAAGAACGCCCUUGGCAGCGGAAAGAAUAUUUUGGAGAUGAGAUAU | – | – | 204 nM | 270 nM |
| UGUAACAUGAGGAUCACCCAUGUGAGUGAUACCAGAUUAGUAUUAGUCCCUUGGCAGCACAUUGGGCGAGUGUAUAGUCUAUGCG | 154 nM | – | – | – |
| ACAUUAGUUGGCGAUACCAGCUAUAGGCCUUCUGGGCGACAUGAGGAUCACCCAUGUGAUGGCCCUUGGCAGCGCUGAUUGAUGU | 151 nM | 41.4 nM | – | – |
| AAACUGGGUGUAAAAUAAAUAAUCACUGAUACCAGACUAUGAGAUGUCCCUUGGCAGCAGAAACAUGAGGAUCACCCAUGUAAUA | – | – | 17.9 nM | 21.2 nM |
| UCGUGUGUUUCGGAUACCAGUGUGGUCGAUACAUGAGGAUCACCCAUGUUAGAGGAGGUACACCCUUGGCAGCCGGCUGUUGCGG | 108 nM | 51.1 nM | – | – |
| CGAAUACGAAUUGAUACCAGCAUGUUAACAUGAGGAUCACCCAUGUUAAGGAUAACAUAAUGCCCUUGGCAGCAACGUAAAUUCG | 19.4 nM | 13.4 nM | – | – |
| AAUAAUCUAGGUGAUACCAGCUCAACAUGAGGAUCACCCAUGUACUCAUGUAGAGUUGAGAGCCCUUGGCAGCACCUAGAUAAUA | 553 nM | 74.9 nM | – | – |
| UCACGUGGGAAUGAUACCAGCCACAUGAGGAUCACCCAUGUGCAUGGUGUGAGCUUCACGGGCCCUUGGCAGCAUUUCAAGUCGC | – | – | 48 nM | 69.5 nM |
| AUUCAUAAUUGGGUAAAUGGAUAGAGUGAUACCAGUCAUAUACAUGACCCUUGGCAGCACAAGGACAUGAGGAUCACCCAUGUCA | 24.2 nM | 16.3 nM | – | – |
| AGCGAUAUGCAUGAUACCAGCUACAUGAGGAUCACCCAUGUACGUCAGUAAUGACUGUGUAGCCCUUGGCAGCAUAGAGCAUGUA | – | – | 25.5 nM | 33 nM |
| UUAGAUAUGACAGAUACCAGCGUGUUAUAAAACAUGAGGAUCACCCAUGUAGUGAUCGAGCGCCCUUGGCAGCUGGUGUGUUUGG | 69.6 nM | 208 nM | – | – |
| UUUUUUAUUAUGGCGUAUCGGAAAACCGAUACCAGUACAGAAAUGUACCCUUGGCAGCGGCGUUUUACAUGAGGAUCACCCAUGU | – | – | 13.9 nM | 20.1 nM |
| AUAUGAUCAUGUGAUACCAGAAAUGGUAUUCCUCGCUGGAUUACAUGAGGAUCACCCAUGUUCCCUUGGCAGCAUAUGAUCAUAU | – | – | 21.4 nM | 269 nM |
| AAUAACAUGAGGAUCACCCAUGUAAAAGAUACCAGAUGCAUGAUGAUCCCUUGGCAGCUUAAAACGCGAUUGAUUACAAUCGCGA | 33.3 nM | 107 nM | – | – |
| UAACAUGAGGAUCACCCAUGUAUAGUCGAUACCAGCUCAAGGGAGAGCCCUUGGCAGCGACACUGGUAUCCAUGGGUGUGGAUAC | 82.3 nM | 81.3 nM | – | – |
| ACGUCCGGAUUAAUCGUGGGCAUGGUCGAUACCAGUAUUUUAAUCUACCCUUGGCAGCGACAUGAGGAUCACCCAUGUGCGAUGA | – | – | 16.7 nM | 30.9 nM |
